Results from ChEMBL document CHEMBL1135922, “A common mechanism underlying promiscuous inhibitors from virtual and high-throughput screening” (J Med Chem, 2002).

Test: Aggregates forming ability by dynamic light scattering(DLS).
In short: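 Compound from 10 mM DMSO stock diluted into filtered KPi (5, 50 or 500 mM); dynamic light scattering at 90° detector angle, 25 °C, argon-ion laser at 514.4 nm (helium-neon 632.8 nm for dyes absorbing at 514.4 nm). Mean particle diameter by cumulant analysis; scattering intensity recorded. Each value from four or more independent measurements.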

SMILES | DLS Concentration
COC1CC[C@@]2(C)[C@@H](CC[C@@H]3[C@@H]2[C@@H](O)C[C@]2(C)[C@@H](NCCN)CC[C@@H]32)C1 (stereo not given in full) | 100 µM
O=C(N/N=C/c1ccccc1O)C(=O)N/N=C/c1ccccc1O | 10 µM
COc1ccc2c(c1)CC[C@@H]1[C@@H]2CC[C@]2(C)[C@@H](NCCNc3ccc([N+](=O)[O-])cn3)CC[C@@H]12 | 40 µM
Oc1ccc(-c2csc(Nc3ccc(F)cc3F)n2)cc1O | 300 µM
Cc1cc(Cl)cc2c1C(=O)/C(=C1/Sc3cc(Cl)cc(C)c3C1=O)S2 | 20 µM
C(=C1c2ccccc2-c2ccccc21)C1CCCNC1 (stereo not given) | 100 µM
O=C1Nc2ccccc2/C1=C\c1ccc2c(c1O)CCCC2 | 40 µM
CC(C)c1ccc(/C=C2/C(=O)Nc3ccccc32)cc1 | 10 µM
CC(C)(C)c1cc(/C=C2/C(=O)Nc3ncccc32)cc(C(C)(C)C)c1O | 10 µM
O=C(Nc1nnc(Sc2nc3cc(Cl)ccc3s2)s1)c1cccs1 | 15 µM
O=C1C(I)=CC(=C(c2cc(I)c(O)c(I)c2)c2ccccc2C(=O)O)C=C1I | 10 µM
COc1ccc2c(c1)CC[C@@H]1[C@@H]2CC[C@]2(C)[C@@H](NCCCc3ccccc3)CC[C@@H]12 | 100 µM
O=C1Nc2ccccc2/C1=C/c1ccc(-c2cccs2)s1 | 20 µM
O=C1OC2(c3cc(I)c(O)c(I)c3Oc3c2cc(I)c(O)c3I)c2c(Cl)c(Cl)c(Cl)c(Cl)c21 | 500 µM
CN(C)c1ccc(/C=C2/C(=O)Nc3ccccc32)cc1 | 30 µM
OB(O)c1cc2ccccc2s1 | 100 µM
O=C1C2C(C(=O)N1Nc1ccc([N+](=O)[O-])cc1[N+](=O)[O-])[C@@]1(Cl)C(Cl)=C(Cl)[C@]2(Cl)C1(Cl)Cl (stereo not given in full) | 15 µM

More lines, now with the values ahead:

DLS Concentration | SMILES
100 µM | Oc1oc(/C=N/c2ccc(Oc3ccccc3)cc2)c2ccccc12
1000 µM | O=S(=O)(O)c1cccc2cccc(Nc3ccccc3)c12
50 µM | CC(C)CC(Oc1ccc(OC(=O)c2cc(-c3ccc(Cl)cc3)nc(-c3ccc(Cl)cc3)c2)cc1)C(=O)O (stereo not given)
500 µM | Cc1ccc(-c2cc(C(=O)O)cc(-c3ccc4ccccc4c3)n2)cc1
10 µM | Oc1ccc(/N=N/c2ccc(Br)cc2)cc1
50 µM | O=C(O)c1cc(-c2ccc(Cl)cc2)nc(-c2ccc(Sc3ccc(Cl)cc3)cc2)c1
50 µM | CC(C)(C)c1ccc(-c2cc(C(=O)O)cc(-c3ccc(Cl)c(Cl)c3)n2)cc1
50 µM | CCCCc1ccc(-c2cc(C(=O)O)cc(-c3ccc(Cl)cc3)n2)cc1
500 µM | CCCCCCC(Oc1ccc(S(=O)(=O)c2ccc(OCc3ccccc3)cc2)cc1)C(=O)O (stereo not given)
80 µM | O=C(O)c1cc(-c2ccc(Cl)cc2)nc(-c2ccc(-c3ccccc3)cc2)c1
20 µM | O=C(O)COc1ccc(/N=N/c2ccc3cc(Br)ccc3c2O)cc1
750 µM | Nc1c(/N=N/c2ccc(-c3ccc(/N=N/c4cc(S(=O)(=O)O)c5ccccc5c4N)cc3)cc2)cc(S(=O)(=O)O)c2ccccc12
500 µM | Oc1ccc(/N=N/c2cccc(Br)c2)cc1
